Active and inactive are the calls of the source. The calls are words filed in the database; no cut-off is given here.
Key:
HepG2 [1] = experiment: Antiproliferative activity against human HepG2 cells after 24 hrs by MTT assay; assay type: functional, cell-based; conditions: HepG2, 24 h
Summary of the method: (§1)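 Cells grown in DMEM with 10% heat-inactivated fetal calf serum at 37 °C, 5% CO2; 3 × 10^5 cells/well plated overnight, then exposed in triplicate to a range of concentrations for 24 h. MTT (5 mg/mL) was added for the final 4 h, formazan dissolved in DMSO, absorbance at 570 nm. IC50 is the mean of dose–response curves from at least three independent experiments.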

Bel-7402 [2] = experiment: Antiproliferative activity against human Bel7402 cells after 24 hrs by MTT assay; assay type: functional, cell-based; conditions: Bel-7402, 24 h; summary of the method: as §1
[3] = Antiproliferative activity against human L02 cells at 10 uM after 24 hrs by MTT assay; assay type: cell-based; conditions: for Activity: l02, 24 h, 10 µM; for inhibition at 24 h, 10 µM: L02 cells
Summary of the method: (§2)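 Cells cultured in DMEM with 10% heat-inactivated fetal calf serum at 37 °C, 5% CO2, plated overnight and then exposed to 10 µM compound for 24 h. MTT was added for the last 4 h, formazan dissolved in DMSO and read at 570 nm. Values are mean % cytotoxicity ± SD from three separate experiments.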

Bel-7402 [4] = experiment: Antiproliferative activity against human Bel7402 cells at 10 uM after 24 hrs by MTT assay; assay type: functional; conditions: for inhibition of growth at 10 µM: Bel-7402, 24 h, read-out: GI; summary of the method: as §2
HepG2 [5] = experiment: Induction of nitric oxide release in human HepG2 cells at 100 uM […] by Griess assay; assay type: functional, cell-based
Bel-7402 [6] = experiment: Induction of nitric oxide release in human Bel7402 cells at 10 uM for 24 hrs pretreated with hemoglobin for 1 hr by Griess assay; assay type: functional, cell-based
Summary of the method: (§3)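 BEL-7402 cells in 24-well plates were pretreated in triplicate with hemoglobin (0, 1, 5, 10 or 20 µM) for 1 h, then given compound at 5 or 10 µM for 24 h. NO in the cells was measured by Griess assay and reported as mean concentration for each condition.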

Bel-7402 [7] = experiment: Induction of nitric oxide release in human Bel7402 cells at 100 uM […] by Griess assay; assay type: functional, cell-based
[8] = Toxicity in human L02 cells assessed as induction of nitric oxide release at 100 uM […] by Griess assay; assay type: cell-based; conditions: l02, 100 µM
Bel-7402 [9] = experiment: Antiproliferative activity against human Bel7402 cells at 10 uM for 24 hrs pretreated with hemoglobin for 1 hr by MTT assay; assay type: functional, cell-based
Summary of the method: (§4)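 BEL-7402 cells in 24-well plates were pretreated in triplicate with hemoglobin (0, 1, 5, 10 or 20 µM) for 1 h as an NO scavenger. Compound was then added at 5 or 10 µM for 24 h and cytotoxicity read by MTT. Data are mean % cytotoxicity for each condition.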

Bel-7402 [10] = experiment: Antiproliferative activity against human Bel7402 cells at 5 uM for 24 hrs pretreated with hemoglobin for 1 hr by MTT assay; assay type: functional, cell-based; summary of the method: as §4
Bel-7402 [11] = experiment: Induction of nitric oxide release in human Bel7402 cells at 5 uM for 24 hrs pretreated with hemoglobin for 1 hr by Griess assay; assay type: functional, cell-based; summary of the method: as §3

| Compound | IC50 (HepG2 [1]) | IC50 (Bel-7402 [2]) | further results |
| --- | --- | --- | --- |
| COC(=O)[C@@]1(C)CC[C@]2(C)CC[C@]3(C)C(=CC(=O)[C@@H]4[C@@]5(C)CC[C@H](OC(=O)CCC(=O)OCC#CCOc6no[n+]([O-])c6S(=O)(=O)c6ccccc6)C(C)(C)[C@@H]5CC[C@]43C)[C@@H]2C1 | 11.6 µM | 13.4 µM |  |
| CC(O)CCOc1no[n+]([O-])c1S(=O)(=O)c1ccccc1 (centres undefined) |  |  | Activity [3]: Toxic; growth inhibition (GI) (Bel-7402 [4]): Active |
| COC(=O)[C@@]1(C)CC[C@]2(C)CC[C@]3(C)C(=CC(=O)[C@@H]4[C@@]5(C)CC[C@H](OC(=O)CCC(=O)NCCOc6no[n+]([O-])c6S(=O)(=O)c6ccccc6)C(C)(C)[C@@H]5CC[C@]43C)[C@@H]2C1 | 2.9 µM | 2.94 µM |  |
| CC(=O)O[C@H]1CC[C@]2(C)[C@H]3C(=O)C=C4[C@@H]5C[C@@](C)(C(=O)OCC#CCOc6no[n+]([O-])c6S(=O)(=O)c6ccccc6)CC[C@]5(C)CC[C@@]4(C)[C@]3(C)CC[C@H]2C1(C)C | 7.5 µM | 15 µM |  |
| COc1cccc2c1C(=O)c1c(O)c3c(c(O)c1C2=O)C[C@@](O)(C(=O)CO)C[C@@H]3O[C@H]1C[C@H](N)[C@H](O)[C@H](C)O1 [DOXORUBICIN] | 2.03 µM | 0.9 µM |  |
| CC1(C)[C@@H](O)CC[C@]2(C)[C@H]3C(=O)C=C4[C@@H]5C[C@@](C)(C(=O)O)CC[C@]5(C)CC[C@@]4(C)[C@]3(C)CC[C@@H]12 [ENOXOLONE] | > 50 µM | > 50 µM |  |
| COC(=O)[C@@]1(C)CC[C@]2(C)CC[C@]3(C)C(=CC(=O)[C@@H]4[C@@]5(C)CC[C@H](OC(=O)CCC(=O)OCCOCCOc6no[n+]([O-])c6S(=O)(=O)c6ccccc6)C(C)(C)[C@@H]5CC[C@]43C)[C@@H]2C1 | 15.7 µM | 19.9 µM |  |
| O=S(=O)(c1ccccc1)c1c(OCCCO)no[n+]1[O-] |  |  | Activity [3]: Toxic; growth inhibition (GI) (Bel-7402 [4]): Active |
| O=S(=O)(c1ccccc1)c1c(OC/C=C/CO)no[n+]1[O-] |  |  | Activity [3]: Toxic; growth inhibition (GI) (Bel-7402 [4]): Active |
| O=S(=O)(c1ccccc1)c1c(OCC#CCO)no[n+]1[O-] |  |  | Activity [3]: Toxic; growth inhibition (GI) (Bel-7402 [4]): Active |
| O=S(=O)(c1ccccc1)c1c(OCCCCO)no[n+]1[O-] |  |  | Activity [3]: Toxic; growth inhibition (GI) (Bel-7402 [4]): Active |

Further lines, with some results ahead:

| IC50 (HepG2 [1]) | IC50 (Bel-7402 [2]) | Compound | further results |
| --- | --- | --- | --- |
| 31.4 µM | 21.4 µM | CC(=O)O[C@H]1CC[C@]2(C)[C@H]3C(=O)C=C4[C@@H]5C[C@@](C)(C(=O)OCCOCCOc6no[n+]([O-])c6S(=O)(=O)c6ccccc6)CC[C@]5(C)CC[C@@]4(C)[C@]3(C)CC[C@H]2C1(C)C |  |
| 9.06 µM | 1.38 µM | CC1(C)[C@@H](O)CC[C@]2(C)[C@H]3C(=O)C=C4[C@@H]5C[C@@](C)(C(=O)NCC(=O)OCCOc6no[n+]([O-])c6S(=O)(=O)c6ccccc6)CC[C@]5(C)CC[C@@]4(C)[C@]3(C)CC[C@@H]12 |  |
| 6.4 µM | 9.47 µM | CC(=O)O[C@H]1CC[C@]2(C)[C@H]3C(=O)C=C4[C@@H]5C[C@@](C)(C(=O)NCC(=O)OCCOCCOc6no[n+]([O-])c6S(=O)(=O)c6ccccc6)CC[C@]5(C)CC[C@@]4(C)[C@]3(C)CC[C@H]2C1(C)C |  |
| 14.7 µM | 3.84 µM | CC(=O)O[C@H]1CC[C@]2(C)[C@H]3C(=O)C=C4[C@@H]5C[C@@](C)(C(=O)OCCOc6no[n+]([O-])c6S(=O)(=O)c6ccccc6)CC[C@]5(C)CC[C@@]4(C)[C@]3(C)CC[C@H]2C1(C)C |  |
| 11.5 µM | 15.3 µM | CC(=O)O[C@H]1CC[C@]2(C)[C@H]3C(=O)C=C4[C@@H]5C[C@@](C)(C(=O)OCCCOc6no[n+]([O-])c6S(=O)(=O)c6ccccc6)CC[C@]5(C)CC[C@@]4(C)[C@]3(C)CC[C@H]2C1(C)C |  |
| 36.5 µM | 8.2 µM | COC(=O)[C@@]1(C)CC[C@]2(C)CC[C@]3(C)C(=CC(=O)[C@@H]4[C@@]5(C)CC[C@H](OC(=O)CCC(=O)OCCCCOc6no[n+]([O-])c6S(=O)(=O)c6ccccc6)C(C)(C)[C@@H]5CC[C@]43C)[C@@H]2C1 |  |
| 23.7 µM | 14.2 µM | CC(=O)O[C@H]1CC[C@]2(C)[C@H]3C(=O)C=C4[C@@H]5C[C@@](C)(C(=O)NCCOc6no[n+]([O-])c6S(=O)(=O)c6ccccc6)CC[C@]5(C)CC[C@@]4(C)[C@]3(C)CC[C@H]2C1(C)C |  |
| 7.4 µM | 2.47 µM | CC1(C)[C@@H](O)CC[C@]2(C)[C@H]3C(=O)C=C4[C@@H]5C[C@@](C)(C(=O)NCCOc6no[n+]([O-])c6S(=O)(=O)c6ccccc6)CC[C@]5(C)CC[C@@]4(C)[C@]3(C)CC[C@@H]12 |  |
| 6.78 µM | 0.25 µM | CC1(C)[C@@H](O)CC[C@]2(C)[C@H]3C(=O)C=C4[C@@H]5C[C@@](C)(C(=O)NCC(=O)OCCCCOc6no[n+]([O-])c6S(=O)(=O)c6ccccc6)CC[C@]5(C)CC[C@@]4(C)[C@]3(C)CC[C@@H]12 | Activity (HepG2 [5]): Active; inhibition at 24 h, 10 µM [3]: < 18%; growth inhibition (GI) (Bel-7402 [6]): inactive; Activity (Bel-7402 [7]): Active; Activity [8]: Non-toxic; Activity (Bel-7402 [9]): inactive; Activity (Bel-7402 [10]): inactive; inhibition of growth at 10 µM (Bel-7402 [4]): > 83.5%; growth inhibition (GI) (Bel-7402 [11]): inactive |
| 3.79 µM | 0.43 µM | CC1(C)[C@@H](O)CC[C@]2(C)[C@H]3C(=O)C=C4[C@@H]5C[C@@](C)(C(=O)NCC(=O)OCCCOc6no[n+]([O-])c6S(=O)(=O)c6ccccc6)CC[C@]5(C)CC[C@@]4(C)[C@]3(C)CC[C@@H]12 | Activity (HepG2 [5]): Active; inhibition at 24 h, 10 µM [3]: < 18%; Activity (Bel-7402 [7]): Active; Activity [8]: Non-toxic; inhibition of growth at 10 µM (Bel-7402 [4]): > 83.5% |
| 13.4 µM | 9.22 µM | COC(=O)[C@@]1(C)CC[C@]2(C)CC[C@]3(C)C(=CC(=O)[C@@H]4[C@@]5(C)CC[C@H](OC(=O)CCC(=O)OCCCOc6no[n+]([O-])c6S(=O)(=O)c6ccccc6)C(C)(C)[C@@H]5CC[C@]43C)[C@@H]2C1 |  |
| 18.2 µM | 7.85 µM | COC(=O)[C@@]1(C)CC[C@]2(C)CC[C@]3(C)C(=CC(=O)[C@@H]4[C@@]5(C)CC[C@H](OC(=O)CCC(=O)OCCOc6no[n+]([O-])c6S(=O)(=O)c6ccccc6)C(C)(C)[C@@H]5CC[C@]43C)[C@@H]2C1 |  |
| 3.39 µM | 0.84 µM | CC1(C)[C@@H](O)CC[C@]2(C)[C@H]3C(=O)C=C4[C@@H]5C[C@@](C)(C(=O)NCC(=O)OCC#CCOc6no[n+]([O-])c6S(=O)(=O)c6ccccc6)CC[C@]5(C)CC[C@@]4(C)[C@]3(C)CC[C@@H]12 | Activity (HepG2 [5]): Active; inhibition at 24 h, 10 µM [3]: < 18%; Activity (Bel-7402 [7]): Active; Activity [8]: Non-toxic; inhibition of growth at 10 µM (Bel-7402 [4]): > 83.5% |
| 5.18 µM | 3.78 µM | CC1(C)[C@@H](O)CC[C@]2(C)[C@H]3C(=O)C=C4[C@@H]5C[C@@](C)(C(=O)NCC(=O)OCCOCCOc6no[n+]([O-])c6S(=O)(=O)c6ccccc6)CC[C@]5(C)CC[C@@]4(C)[C@]3(C)CC[C@@H]12 |  |
